Data as given in PMC8496415 (Translational Vision Science & Technology, 2021).

Tests used:
[1] = system: Long Evans rat eyes; experiment: Clinical examination, OCT imaging and ERG after 28-day once-daily eye drop; assay type: in vivo
[2] = system: rat eyes; experiment: Histology and immunohistochemistry; assay type: in vivo; conditions: once-daily 10% eye drop, 14 and 28 days
How it was run: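 Rats received 5 µL of 10% test compound drops once daily in one eye, PBS in the other. Eyes were taken at days 14 and 28, fixed overnight in 4% paraformaldehyde at 4°C, frozen and cut into 12 µm sections. Stains: H&E; cleaved caspase-3 (5% BSA block, primary 1:200 2 h, Alexa 488 secondary 1:400 1 h, DAPI) with caspase-3+ DAPI+ cells scored; TUNEL with DNase I-treated positive control. Mean ± SEM, two-way ANOVA/Sidak.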

[3] = Maximum solubility / achievable concentration in solution; assay type: physicochemical
[4] = system: axial elongation; conditions: topical, chick; ref 25 (Thomson et al.); cited from earlier work
[5] = rat, once-daily 10% eye drop, 14 and 28 days

Rat behavior (activity levels, aggression, feeding pattern, weight gain) ([1]; 28-day once-daily topical 10%)	Maximum solubility ([3]; PBS, pH 7.4) [%]	Maximum concentration achievable ([3]; distilled water) [%]	SMILES	ERG A- and B-wave amplitude vs control eyes [1, 5]	OCT retinal structure [1, 5]	Hematoxylin and eosin staining of retina (inflammation) [2]	Number of cleaved caspase-3+ DAPI+ cells vs control (apoptosis) [2]	TUNEL staining (apoptosis) [2]	EC50 for a reduction of axial elongation [4] [%]
no obvious changes in rat behavior	10	–	CCOC(=O)[C@@H](N)Cc1ccc(O)c(O)c1 [etilevodopa]	no statistically significant difference in A- or B-wave amplitudes	did not demonstrate any qualitative structural changes	no infiltration of inflammatory cells, fibrosis or morphological changes	no statistically significant change	no TUNEL^+ DAPI^+ cells observed	–
–	–	0.5	N[C@@H](Cc1ccc(O)c(O)c1)C(=O)O [levodopa]	–	–	–	–	–	0.05
